Data from ChEMBL document CHEMBL1156627, “Ring expanded nucleoside analogues inhibit RNA helicase and intracellular human immunodeficiency virus type 1 replication” (J Med Chem, 2008).
Active and inactive are the calls of the source. No cut-off for these calls is given here.

Columns and labels:
[1] = tested on: Human immunodeficiency virus 1; assay: Inhibition of HIV1 replication in human MT4 cells assessed as reduction in reverse transcriptase production at 10 uM; type: functional, organism-based
Outline: (§1)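 MT4 cells (4 × 10^6, RPMI + 10% FBS) infected with 20,000 RT counts of NL4-3 (HeLa-transfection stock); compound added 4 hrs post-infection. Half the medium replaced every 2 days with drug-containing medium; supernatants collected every 2 days up to day 8 and assayed for RT activity (also p24 ELISA). Three independent experiments.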

[2] = target: ATP-dependent RNA helicase DDX3X (Homo sapiens) (UniProt O00571); assay: Inhibition of ATP dependent RNA unwinding activity of human RNA helicase DDX3
Sequence of ATP-dependent RNA helicase DDX3X (Homo sapiens) (O00571 2-662 limits assumed): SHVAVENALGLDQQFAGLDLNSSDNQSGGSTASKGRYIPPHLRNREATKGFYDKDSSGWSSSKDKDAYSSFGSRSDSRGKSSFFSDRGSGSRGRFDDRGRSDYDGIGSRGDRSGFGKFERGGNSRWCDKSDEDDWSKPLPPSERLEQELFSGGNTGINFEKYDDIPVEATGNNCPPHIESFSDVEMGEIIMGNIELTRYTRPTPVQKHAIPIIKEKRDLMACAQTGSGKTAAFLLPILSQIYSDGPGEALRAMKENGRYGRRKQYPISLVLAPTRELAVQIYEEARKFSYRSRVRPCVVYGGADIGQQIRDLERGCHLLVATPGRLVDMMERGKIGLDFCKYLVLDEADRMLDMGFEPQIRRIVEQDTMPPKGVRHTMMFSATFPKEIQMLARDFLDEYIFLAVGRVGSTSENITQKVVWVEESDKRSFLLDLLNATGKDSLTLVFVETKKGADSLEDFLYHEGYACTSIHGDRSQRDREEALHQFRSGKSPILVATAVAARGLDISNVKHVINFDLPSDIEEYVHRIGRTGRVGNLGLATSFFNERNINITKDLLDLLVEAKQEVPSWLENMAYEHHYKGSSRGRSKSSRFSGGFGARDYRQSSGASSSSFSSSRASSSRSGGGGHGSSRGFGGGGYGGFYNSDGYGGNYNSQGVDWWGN
Outline: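 Partially double-stranded RNA: 120-nt T3 transcript from KpnI-cut pBluescript hybridized (95 °C, 20 min) to complementary [α-32P]UTP-labelled T7 transcript from EcoRI-cut vector. Products resolved on 10% polyacrylamide gel, phosphorimaging.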

[3] = tested on: Human immunodeficiency virus 1; assay: Inhibition of HIV1 replication in human MT4 cells assessed as reduction in reverse transcriptase at 25 uM after 8 days by Western blotting; type: functional, organism-based; outline: as §1
[4] = tested on: Human immunodeficiency virus 1; assay: Inhibition of HIV1 replication in human MT4 cells assessed as p24 capsid protein level at 25 uM after 8 days by ELISA; type: functional, organism-based
Outline: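 NL4-3 virus stock made by HeLa transfection, titred by RT assay. 4 × 10^6 MT4 cells (RPMI, 10% FBS) infected with 20,000 RT counts; compound added 4 hrs post infection. Half the medium replaced every 2 days with fresh medium holding the same compound level. Supernatants taken every 2 days over 8 days for p24 ELISA. Three repeats.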

[5] = tested on: Human immunodeficiency virus 1; assay: Antiviral activity against HIV1 transfected in human HeLa cells assessed as reduction of p55 viral protein synthesis at 25 uM; type: functional, organism-based
Outline: (§2)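 HeLa cells transfected with 2µg pNL4-3 proviral clone; compound 25 µM added 3 hrs post-transfection. Lysates prepared 24 hrs later; viral proteins detected by Western blotting with anti-HIV-1 patient IgG (hyperimmune patient serum).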

[6] = tested on: Human immunodeficiency virus 1; assay: Antiviral activity against HIV1 transfected in human HeLa cells assessed as reduction of p24 viral protein synthesis at 25 uM; type: functional, organism-based; outline: as §2
[7] = tested on: Human immunodeficiency virus 1; assay: Inhibition of macrophage tropic HIV1 AD8 replication in monocyte-derived macrophages assessed as reduction in reverse transcriptase at 25 uM after 5 days by Western blotting; type: functional, organism-based
Outline: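 Monocyte-derived macrophages from elutriated blood monocytes cultured 5–7 days in RPMI-1640 with 10% pooled human AB serum and M-CSF, then infected with 10^5 RT counts of M-tropic HIV-1 AD8 and treated with compound. Supernatants collected every 3 days for RT activity and p24 ELISA; three repeats.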

[8] = tested on: Human immunodeficiency virus 1; assay: Inhibition of macrophage tropic HIV1 AD8 replication in monocyte-derived macrophages p24 capsid protein level at 25 uM after 5 days by ELISA; type: functional, organism-based
Outline: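 Elutriated blood monocytes cultured 5–7 days in RPMI-1640 with 10% pooled human AB serum and M-CSF to give macrophages. Infected on day 5 with 100,000 RT counts of HIV-1 AD8 (stock from HeLa transfection) and treated with compound. Supernatants collected every 3 days for p24 ELISA. Three repeats.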

Mus musculus = assay: Toxicity in BALB/c mouse assessed as tissue necrosis at 0.2 to 200 uM, ip administered […] relative to control; type: organism-based; conditions: in vivo, 840 h
Outline: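 BALB/c mice, 8–10 weeks old, groups of 4, injected intraperitoneally twice weekly for 4 weeks with boluses calculated to give body distributions of 0.2, 2, 20 and 200 µM. Controls received saline or DMSO. Mice monitored 5 weeks in total, tail-vein blood weekly, then necropsy and multi-organ histology.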

MT4 = assay: Cytotoxicity against human MT4 cells at 1 to 100 uM after 6 days by colorimetric assay relative to control; type: cell-based; conditions: mt4, 144 h
Outline: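 MT4 cells (4 × 10^6 in 2 ml, RPMI + 10% FBS) incubated with 1, 10 or 100 µM compound over 6 days; half the medium replaced every 2 days with fresh drug-containing medium. At each harvest 100 µl suspension incubated 2 hrs with WST-8, absorbance at 450 nm, compared with untreated cells.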

Structure (SMILES) | Activity [1] | Activity [2] | Activity [3] | Activity [4] | Activity [5] | Activity [6] | Activity [7] | Activity [8] | Activity (Mus musculus) | Activity (MT4)
CCCCCCCCCCCCCCCCCCNc1nc(=O)c2c(ncn2[C@@H]2C[C@@H](O)[C@H](CO)O2)c(=O)[nH]1 | Active | Active | Active | Active | Active | Active | Active | Active | Non-toxic | Non-toxic
CCCCCCCCCCCCCCCCCCNc1nc(=O)c2ncn([C@@H]3O[C@H](CO)[C@@H](O)[C@H]3O)c2c(=O)[nH]1 | Active | Active | Active | Active | Active | Active | Active | Active | Non-toxic | Non-toxic
